Laboratory results taken from ChEMBL document CHEMBL3792365, “Dioxol and dihydrodioxin analogs of 2- and 3-phenylacetonitriles as potent anti-cancer agents with nanomolar activity against a variety of human cancer cells” (2016).
The source made the active and inactive calls. The calls are words filed in the database; no cut-off is given here.

Key:
[1] = tested on: CCRF-CEM; test: Growth inhibition of human CCRF-CEM cells after 48 hrs by sulforhodamine B assay; type: functional
How it was run: (§1)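 Five-dose testing against a 60-line human tumor cell panel. GI50 is the drug concentration giving a 50% reduction in net protein increase relative to untreated control cells.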

[2] = tested on: K562; test: Growth inhibition of human K562 cells after 48 hrs by sulforhodamine B assay; type: functional; details: K562, 48 h; how it was run: as §1
[3] = Growth inhibition of human MOLT4 cells after 48 hrs by sulforhodamine B assay; type: functional; details: MOLT-4, 48 h
How it was run: (§2)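 Five-dose concentration series run across a panel of 60 human tumour cell lines. GI50 is taken as the drug concentration giving a 50% reduction in net protein increase relative to untreated control cells.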

[4] = Growth inhibition of human RPMI8226 cells after 48 hrs by sulforhodamine B assay; type: functional; details: RPMI-8226, 48 h; how it was run: as §2
[5] = tested on: A549; test: Growth inhibition of human A549/ATCC cells after 48 hrs by sulforhodamine B assay; type: functional; details: A549, 48 h; how it was run: as §1
[6] = Growth inhibition of human COLO205 cells after 48 hrs by sulforhodamine B assay; type: functional; details: COLO 205, 48 h; how it was run: as §1
[7] = Growth inhibition of human HCT116 cells after 48 hrs by sulforhodamine B assay; type: functional; details: HCT-116, 48 h; how it was run: as §1
[8] = tested on: HT-29; test: Growth inhibition of human HT-29 cells after 48 hrs by sulforhodamine B assay; type: functional; details: HT-29, 48 h; how it was run: as §1
[9] = Growth inhibition of human SF295 cells after 48 hrs by sulforhodamine B assay; type: functional; details: SF-295, 48 h; how it was run: as §2
[10] = Growth inhibition of human SNB19 cells after 48 hrs by sulforhodamine B assay; type: functional; details: SNB-19, 48 h; how it was run: as §2
[11] = Growth inhibition of human LOXIMVI cells after 48 hrs by sulforhodamine B assay; type: functional; details: LOX IMVI; how it was run: as §1
[12] = tested on: M14; test: Growth inhibition of human M14 cells after 48 hrs by sulforhodamine B assay; type: functional; details: M14, 48 h; how it was run: as §1
[13] = tested on: SK-MEL-2; test: Growth inhibition of human SK-MEL-2 cells after 48 hrs by sulforhodamine B assay; type: functional; details: SK-MEL-2, 48 h; how it was run: as §2
[14] = tested on: SK-MEL-28; test: Growth inhibition of human SK-MEL-28 cells after 48 hrs by sulforhodamine B assay; type: functional; details: SK-MEL-28, 48 h; how it was run: as §2
[15] = Growth inhibition of human UACC62 cells after 48 hrs by sulforhodamine B assay; type: functional; details: UACC-62, 48 h
How it was run: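 Five-dose testing across the 60-line human tumour cell panel. GI50 is the drug concentration that gives a 50% reduction in net protein increase relative to control cells.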

[16] = Growth inhibition of human IGROV1 cells after 48 hrs by sulforhodamine B assay; type: functional; details: IGROV-1, 48 h; how it was run: as §1
[17] = Growth inhibition of human OVCAR3 cells after 48 hrs by sulforhodamine B assay; type: functional; details: OVCAR-3, 48 h; how it was run: as §2
[18] = tested on: 786-0; test: Growth inhibition of human 786-0 cells after 48 hrs by sulforhodamine B assay; type: functional; details: 786-0, 48 h; how it was run: as §1
[19] = tested on: A498; test: Growth inhibition of human A498 cells after 48 hrs by sulforhodamine B assay; type: functional; details: A498, 48 h; how it was run: as §1
[20] = tested on: ACHN; test: Growth inhibition of human ACHN cells after 48 hrs by sulforhodamine B assay; type: functional; how it was run: as §1
[21] = tested on: MDA-MB-468; test: Growth inhibition of human MDA-MB-468 cells after 48 hrs by sulforhodamine B assay; type: functional; details: MDA-MB-468, 48 h; how it was run: as §1
[22] = biological target: T1, Tubulin (Homo sapiens) (UniProt P68371+Q9H4B7+P0DPH7+P68366+Q13509+Q71U36+P04350+Q3ZCM7+P07437+P68363+Q9BQE3+Q6PEY2+Q13885+Q9BVA1+Q9BUF5); test: Inhibition of tubulin polymerization (unknown origin) in rapid phase assessed as polymerization rate at 10 uM (reference value: 8.6 +/- 0.4 x 10^-4AU/sec); type: protein-complex assay
[23] = biological target: T1, Tubulin (Homo sapiens); test: Inhibition of tubulin polymerization (unknown origin) in rapid phase assessed as polymerization rate at 100 uM (reference value: 8.6 +/- 0.4 x 10^-4AU/sec); type: protein-complex assay
[24] = biological target: T1, Tubulin (Homo sapiens); test: Induction of tubulin depolymerization (unknown origin) in slow phase assessed as depolymerization rate at 10 uM (reference value: 1.3 +/- 0.1 10^-5AU/sec); type: protein-complex assay
[25] = biological target: T1, Tubulin (Homo sapiens); test: Induction of tubulin depolymerization (unknown origin) in slow phase assessed as depolymerization rate at 100 uM (reference value: 1.3 +/- 0.1 10^-5AU/sec); type: protein-complex assay
[26] = Growth inhibition of human SNB75 cells after 48 hrs by sulforhodamine B assay; type: functional; details: SNB-75, 48 h; how it was run: as §2
[27] = Growth inhibition of human OVCAR4 cells after 48 hrs by sulforhodamine B assay; type: functional; details: OVCAR-4, 48 h; how it was run: as §2
[28] = biological target: T1, Tubulin (Homo sapiens); test: Inhibition of tubulin polymerization (unknown origin) in rapid phase; type: protein-complex assay
[29] = biological target: T1, Tubulin (Homo sapiens); test: Induction of tubulin depolymerization (unknown origin) in slow phase; type: protein-complex assay
[30] = biological target: T1, Tubulin (Homo sapiens); test: Inhibition of tubulin polymerization (unknown origin) in rapid phase assessed as polymerization rate at 10 to 100 uM; type: protein-complex assay
[31] = biological target: T1, Tubulin (Homo sapiens); test: Induction of tubulin depolymerization (unknown origin) in slow phase assessed as depolymerization rate at 10 to 100 uM; type: protein-complex assay

SMILES | GI50 [1] [µM] | GI50 [3] [µM] | GI50 [4] [µM] | GI50 [5] [µM] | GI50 [6] [µM] | GI50 [7] [µM] | GI50 [9] [µM] | GI50 [10] [µM] | GI50 [11] [µM] | GI50 [12] [µM] | GI50 [13] [µM] | GI50 [14] [µM] | GI50 [15] [µM] | GI50 [16] [µM] | GI50 [17] [µM] | GI50 [18] [µM] | GI50 [19] [µM] | GI50 [20] [µM] | GI50 [21] [µM] | GI50 [27] [µM] | other results
COc1ccc(/C=C(\C#N)c2ccc3c(c2)OCO3)cc1 | 0.25 | 0.45 | 0.49 | 0.27 | 0.14 | 0.22 | 0.2 | 0.75 | 0.57 | 0.12 | 0.21 | 0.45 | 0.59 | 3.6 | 0.27 | 18.9 | 0.2 | 0.52 | 0.28 |  | GI50 [2]: 0.04 µM; GI50 [8]: 0.06 µM; Activity [22]: 8 ×10⁻⁴ AU/sec; Activity [23]: 8.9 ×10⁻⁴ AU/sec; Activity [24]: 1.8 ×10⁻⁵ AU/sec; Activity [25]: 2 ×10⁻⁵ AU/sec
COc1cc(/C(C#N)=C/c2ccc3c(c2)OCCO3)cc(OC)c1OC | 0.21 | 0.62 | 0.06 | 0.06 | 0.12 | 0.03 | 0.02 | 0.19 | 0.06 | 0.03 |  | 0.06 | 0.03 | 0.63 | 0.04 | 0.04 | 0.03 | 0.08 | 0.03 | 0.26 | GI50 [26]: 0.03 µM; inhibition [28]: Dose-dependent effect; Activity [29]: Dose-dependent effect; Activity [22]: 6.9 ×10⁻⁴ AU/sec; Activity [23]: 2 ×10⁻⁴ AU/sec; Activity [24]: 1.6 ×10⁻⁵ AU/sec; Activity [25]: 3.2 ×10⁻⁵ AU/sec
COc1ccc(/C(C#N)=C/c2ccc3c(c2)OCCO3)cc1 | > 100 | > 100 | > 100 | 21.7 | > 100 | 6.33 | 10.6 | > 100 |  | 3.87 | 36.8 | > 100 | 8.68 | > 100 | 37.1 | 35.8 | > 100 | > 100 | 4.29 | 24.9 | GI50 [26]: 21.9 µM
COc1ccc(/C=C(\C#N)c2ccc3c(c2)OCO3)c2ccccc12 | 1.91 | 3.71 | 3.85 | 2.65 | 1.61 | 2.41 | 1.91 | 4.24 | 3.96 | 1.68 | 2.9 | 4.52 | 1.51 | 4.07 | 3.04 | 4.38 | 0.41 | 4.24 | 0.51 | 3.79 | GI50 [2]: 0.53 µM; GI50 [8]: 1.6 µM; GI50 [26]: 1.14 µM
COc1ccc(/C(C#N)=C/c2ccc3c(c2)OCCO3)cc1OC | 3.76 | 8.85 | 4.81 | 4.12 | 2.77 | 2.71 | 2.49 | 4.08 | 4.92 | 1.63 | 1.84 | 4.59 | 1.04 | 9.4 | 2.16 | 3.88 | 1.35 | 7.61 | 1.11 | 11.2 | GI50 [26]: 2.16 µM
N#C/C(=C\c1cc2ccccc2s1)c1ccc2c(c1)OCO2 | 0.05 | 0.07 | 0.19 | 0.09 | 0.03 | 0.04 | 0.04 | 0.23 | 0.05 | 0.04 | 0.04 | 0.24 | 0.06 | 0.09 | 0.04 | 0.88 | 0.03 | 0.06 | 0.38 | 1.27 | GI50 [2]: 0.04 µM; GI50 [8]: 0.03 µM; GI50 [26]: 0.02 µM; inhibition [30]: inactive; Activity [31]: inactive
COc1ccc(/C=C(\C#N)c2ccc3c(c2)OCO3)c(OC)c1 | 1.56 | 2.81 | 3.23 | 2.65 | 1.59 | 2.68 | 1.75 | 6.95 | 5.33 | 1.32 | 0.72 | 4.47 | 2.32 | 8.8 | 3.1 | 4.93 | 1.33 | 4.92 | 0.69 | 1.65 | GI50 [2]: 0.39 µM; GI50 [8]: 0.71 µM
N#C/C(=C\c1cccc2ccccc12)c1ccc2c(c1)OCO2 | 3.65 | 4.99 | 4.49 | 5 | 2.58 | 3.72 | 2.96 | 6.29 | 4.22 | 3.13 | 3.18 | 5.84 | 2.63 | 5.95 | 4.18 | 5.62 | 1.17 | 4.52 | 2.11 | 8.25 | GI50 [2]: 0.79 µM; GI50 [8]: 3.02 µM; GI50 [26]: 2.45 µM
